Tested on: not listed separately
Assay: Oral bioavailability in rat at 5 mg/kg
Type: ADME, organism-based
Details: in vivo

Point of comparison: O=S(=O)(c1cccc(F)c1)c1ccc2c3c(oc2c1)C1(CCOCC1)NCC3, bioavailability 6%. Against it:
- CC1(C)NCCc2c1oc1cc(S(=O)(=O)c3cccc(F)c3)ccc21 — higher, 15%

Tested on: Brain
Assay: Drug uptake in rat brain at 5 mg/kg, ip after 1 hr
Type: ADME, organism-based
Parameters: dose 5 mg/kg, route intraperitoneal
Details: in vivo
In short: (§1)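 Rats dosed intraperitoneally at 5 mg/kg. Brain concentration measured at 1 h and expressed as a brain-to-plasma ratio.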

Point of comparison: O=S(=O)(c1cccc(F)c1)c1ccc2c3c(oc2c1)C1(CCOCC1)NCC3, Drug uptake 979 nmol/g. Against it:
- CC1(C)NCCc2c1oc1cc(S(=O)(=O)c3cccc(F)c3)ccc21 — higher, 1620 nmol/g

Tested on: not listed separately
Assay: Dissociation constant, pKa of the compound
Type: physicochemical
Details: not given
In short: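 pKa is a calculated value, not a measured one.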

Work on O=S(=O)(c1cccc(F)c1)c1ccc2c3c(oc2c1)C1(CCOCC1)NCC3 yielded a pKa of 7.4.

Tested on: not listed separately
Assay: Half life in dog liver microsomes
Type: ADME, Canis lupus familiaris, Microsome
Details: not given

Point of comparison: CC1(C)NCCc2c1oc1cc(S(=O)(=O)c3cccc(F)c3)ccc21, half-life 32 min. Against it:
- O=S(=O)(c1cccc(F)c1)c1ccc2c3c(oc2c1)C1(CCOCC1)NCC3 — higher, > 40 min

Molecular target: 5-hydroxytryptamine receptor 6 (Rattus norvegicus, UniProt P31388)
Assay: Displacement of [3H]LSD from full length rat 5HT6 receptor
Details: not given
In short: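 Radioligand binding with [³H]LSD on membranes from cells expressing full-length rat 5-HT6R.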

Sequence of 5-hydroxytryptamine receptor 6 (Rattus norvegicus, UniProt P31388) (P31388 whole entry): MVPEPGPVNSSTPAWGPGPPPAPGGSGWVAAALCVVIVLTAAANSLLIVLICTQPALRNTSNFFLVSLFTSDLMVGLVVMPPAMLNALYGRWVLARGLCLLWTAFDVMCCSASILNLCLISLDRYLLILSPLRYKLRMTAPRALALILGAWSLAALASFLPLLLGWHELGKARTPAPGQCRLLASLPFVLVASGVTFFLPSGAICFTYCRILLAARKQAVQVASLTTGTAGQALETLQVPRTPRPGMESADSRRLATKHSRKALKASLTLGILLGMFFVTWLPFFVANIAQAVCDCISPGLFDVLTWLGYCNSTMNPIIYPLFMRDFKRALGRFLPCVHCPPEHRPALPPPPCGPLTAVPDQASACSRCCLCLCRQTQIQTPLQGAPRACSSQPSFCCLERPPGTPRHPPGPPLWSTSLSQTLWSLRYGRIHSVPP

Point of comparison: O=S(=O)(c1cccc(F)c1)c1ccc2c3c(oc2c1)C1(CCOCC1)NCC3, Ki 14 nM. Against it:
- CC1(C)NCCc2c1oc1cc(S(=O)(=O)c3cccc(F)c3)ccc21 — within 1.5-fold, 19 nM

Tested on: not listed separately
Assay: Half life in rat at 1 mg/kg, iv
Type: ADME, organism-based
Parameters: dose 1 mg/kg, route intravenous
Details: in vivo

Point of comparison: CC1(C)NCCc2c1oc1cc(S(=O)(=O)c3cccc(F)c3)ccc21, half-life 54 min. Against it:
- O=S(=O)(c1cccc(F)c1)c1ccc2c3c(oc2c1)C1(CCOCC1)NCC3 — the same, 54 min

Tested on: not listed separately
Assay: Ratio of drug level in brain to plasma in rat at 5 mg/kg, ip
Type: ADME, organism-based
Parameters: dose 5 mg/kg, route intraperitoneal
Details: read-out: BPR
In short: as §1

Point of comparison: O=S(=O)(c1cccc(F)c1)c1ccc2c3c(oc2c1)C1(CCOCC1)NCC3, Kp 3.3. Against it:
- CC1(C)NCCc2c1oc1cc(S(=O)(=O)c3cccc(F)c3)ccc21 — higher, 7.7

Tested on: not listed separately
Assay: Half life in human liver microsomes
Type: ADME, Microsome
Details: not given

Point of comparison: O=S(=O)(c1cccc(F)c1)c1ccc2c3c(oc2c1)C1(CCOCC1)NCC3, half-life 19 min. Against it:
- CC1(C)NCCc2c1oc1cc(S(=O)(=O)c3cccc(F)c3)ccc21 — higher, > 40 min

Tested on: not listed separately
Assay: Plasma clearance in rat at 1 mg/kg, iv
Type: ADME, organism-based
Parameters: dose 1 mg/kg, route intravenous
Details: not given

Point of comparison: O=S(=O)(c1cccc(F)c1)c1ccc2c3c(oc2c1)C1(CCOCC1)NCC3, clearance 17 mL/min/kg. Against it:
- CC1(C)NCCc2c1oc1cc(S(=O)(=O)c3cccc(F)c3)ccc21 — 4.8-fold higher, 82 mL/min/kg

Tested on: not listed separately
Assay: Volume of distribution in rat at 1 mg/kg, iv
Type: ADME, organism-based
Parameters: dose 1 mg/kg, route intravenous
Details: in vivo

Point of comparison: CC1(C)NCCc2c1oc1cc(S(=O)(=O)c3cccc(F)c3)ccc21, Vd 5.5 L/kg. Against it:
- O=S(=O)(c1cccc(F)c1)c1ccc2c3c(oc2c1)C1(CCOCC1)NCC3 — 3.9-fold lower, 1.4 L/kg

Tested on: not listed separately
Assay: Cmax in rat at 5 mg/kg, po
Type: ADME, organism-based
Parameters: dose 5 mg/kg, route oral
Details: in vivo

Point of comparison: CC1(C)NCCc2c1oc1cc(S(=O)(=O)c3cccc(F)c3)ccc21, Cmax 35 ng/mL. Against it:
- O=S(=O)(c1cccc(F)c1)c1ccc2c3c(oc2c1)C1(CCOCC1)NCC3 — 2.4-fold higher, 84 ng/mL

Molecular target: T1, 5-hydroxytryptamine receptor 6 (Homo sapiens, UniProt P50406)
Assay: Antagonist activity at human recombinant 5-HT6 receptor expressed human astrocytoma cells assessed as inhibition of 5-HT-induced cAMP accumulation after 10 mins preincubation by HTRF assay
Details: not given

T1 sequence (P50406 whole entry): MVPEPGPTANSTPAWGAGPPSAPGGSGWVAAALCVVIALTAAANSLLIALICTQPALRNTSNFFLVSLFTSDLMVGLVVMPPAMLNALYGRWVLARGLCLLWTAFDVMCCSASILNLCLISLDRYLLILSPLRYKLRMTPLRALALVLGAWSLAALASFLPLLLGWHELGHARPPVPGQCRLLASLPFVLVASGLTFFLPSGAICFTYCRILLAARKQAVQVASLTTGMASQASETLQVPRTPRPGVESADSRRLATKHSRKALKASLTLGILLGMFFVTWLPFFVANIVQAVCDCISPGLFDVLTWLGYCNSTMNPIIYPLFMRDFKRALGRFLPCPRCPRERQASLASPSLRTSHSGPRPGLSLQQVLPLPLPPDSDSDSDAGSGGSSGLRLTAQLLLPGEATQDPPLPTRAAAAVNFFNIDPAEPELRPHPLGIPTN

Point of comparison: CC1(C)NCCc2c1oc1cc(S(=O)(=O)c3cccc(F)c3)ccc21, IC50 11.7 nM. Against it:
- O=S(=O)(c1cccc(F)c1)c1ccc2c3c(oc2c1)C1(CCOCC1)NCC3 — 1.7-fold lower, 6.8 nM

Molecular target: Voltage-gated inwardly rectifying potassium channel KCNH2 (Homo sapiens, UniProt Q12809)
Assay: Inhibition of human ERG by patch express assay
Details: not given

Sequence of Voltage-gated inwardly rectifying potassium channel KCNH2 (Q12809 whole entry): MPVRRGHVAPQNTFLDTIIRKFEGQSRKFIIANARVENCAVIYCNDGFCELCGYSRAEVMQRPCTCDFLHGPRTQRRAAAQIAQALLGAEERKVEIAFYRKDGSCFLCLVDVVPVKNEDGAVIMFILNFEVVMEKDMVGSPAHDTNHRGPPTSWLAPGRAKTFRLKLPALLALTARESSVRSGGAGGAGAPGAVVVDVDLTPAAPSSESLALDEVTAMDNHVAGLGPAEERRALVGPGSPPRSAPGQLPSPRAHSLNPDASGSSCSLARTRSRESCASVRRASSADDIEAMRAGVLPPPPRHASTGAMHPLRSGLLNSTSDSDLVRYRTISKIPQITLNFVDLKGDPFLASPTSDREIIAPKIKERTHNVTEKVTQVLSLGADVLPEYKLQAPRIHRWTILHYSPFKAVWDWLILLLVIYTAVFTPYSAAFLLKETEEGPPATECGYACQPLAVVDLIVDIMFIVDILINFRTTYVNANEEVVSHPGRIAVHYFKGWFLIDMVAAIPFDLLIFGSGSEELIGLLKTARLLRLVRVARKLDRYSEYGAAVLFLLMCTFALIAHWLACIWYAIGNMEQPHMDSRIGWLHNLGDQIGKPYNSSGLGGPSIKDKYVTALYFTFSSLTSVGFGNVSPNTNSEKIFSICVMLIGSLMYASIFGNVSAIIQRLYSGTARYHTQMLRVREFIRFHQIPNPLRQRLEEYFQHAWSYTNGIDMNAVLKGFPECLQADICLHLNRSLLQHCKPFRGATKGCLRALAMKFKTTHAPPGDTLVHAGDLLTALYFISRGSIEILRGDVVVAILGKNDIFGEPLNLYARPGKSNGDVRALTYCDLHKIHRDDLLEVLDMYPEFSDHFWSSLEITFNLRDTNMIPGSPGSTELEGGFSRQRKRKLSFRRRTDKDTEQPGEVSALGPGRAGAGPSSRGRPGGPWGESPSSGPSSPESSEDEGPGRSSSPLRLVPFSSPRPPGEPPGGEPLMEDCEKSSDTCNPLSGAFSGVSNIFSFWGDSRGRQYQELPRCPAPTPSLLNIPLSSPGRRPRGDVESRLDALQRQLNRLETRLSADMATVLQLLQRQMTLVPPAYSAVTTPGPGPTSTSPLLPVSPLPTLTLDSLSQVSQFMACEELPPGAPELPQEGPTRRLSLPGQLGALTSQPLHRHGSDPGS

In the case of O=S(=O)(c1cccc(F)c1)c1ccc2c3c(oc2c1)C1(CCOCC1)NCC3, the IC50 is reported as > 30000 nM.

Tested on: not listed separately
Assay: Half life in rat liver microsomes
Type: ADME, Microsome
Details: not given

Point of comparison: O=S(=O)(c1cccc(F)c1)c1ccc2c3c(oc2c1)C1(CCOCC1)NCC3, half-life 25 min. Against it:
- CC1(C)NCCc2c1oc1cc(S(=O)(=O)c3cccc(F)c3)ccc21 — 1.6-fold lower, 16 min

Tested on: Rattus norvegicus
Assay: AUC in rat at 5 mg/kg, po after 6 hrs
Type: ADME, organism-based, Plasma
Parameters: time < 6 hr, dose 5 mg/kg, route oral
Details: in vivo

Point of comparison: CC1(C)NCCc2c1oc1cc(S(=O)(=O)c3cccc(F)c3)ccc21, AUC 149 ng·h/mL. Against it:
- O=S(=O)(c1cccc(F)c1)c1ccc2c3c(oc2c1)C1(CCOCC1)NCC3 — 2.5-fold higher, 368 ng·h/mL

Molecular target: T1, 5-hydroxytryptamine receptor 6
Assay: Displacement of [3H]LSD from full length human 5HT6 receptor
Details: not given
In short: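 Radioligand binding with [³H]LSD on membranes from cells expressing full-length human 5-HT6R.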

Point of comparison: CC1(C)NCCc2c1oc1cc(S(=O)(=O)c3cccc(F)c3)ccc21, Ki 2.9 nM. Against it:
- O=S(=O)(c1cccc(F)c1)c1ccc2c3c(oc2c1)C1(CCOCC1)NCC3 — within 1.5-fold, 2.1 nM
